# In ChEMBL document CHEMBL3526009, “Breast cancer resistance protein (ABCG2) determines distribution of genistein phase II metabolites: reevaluation of the roles of ABCG2 in the disposition of genistein” (Drug Metab Dispos, 2012):
# What was measured:
# [1] = Biliary excretion in wild-type FVB mouse treated with genistein measured after 2.5 hrs post intestinal perfusion by UPLC-MS/MS analysis; format: ADME, Bile; conditions: in vivo, other
# Procedure, shortened: (§1)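 Gallbladder bile taken after 2.5 h of simultaneous small intestine/colon perfusion with 10 μM genistein (HBSS pH 7.4, 0.191 ml/min) in FVB or Bcrp1(−/−) mice (n = 4). Bile diluted 20-fold in HBSS, daidzein internal standard in acetonitrile added, dried and reconstituted. Genistein and conjugates quantified by UPLC-MS/MS.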
# [2] = Biliary excretion in BCRP-/- mouse treated with genistein measured after 2.5 hrs post intestinal perfusion by UPLC-MS/MS analysis; format: ADME, Bile; conditions: in vivo, other; procedure, shortened: as §1
# Blood = test: Stability in Wistar rat blood at 3 uM up to 4 hrs by UPLC-MS/MS analysis; format: ADME, tissue-based
# Procedure, shortened: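 Genistein glucuronide mixture (G-7-G plus G-4′-G, 3 μM) with 3.8 μM genistein incubated in fresh rat whole blood, 37°C shaking water bath. Sampled at 0, 60, 120 and 240 min. Reaction stopped with acetonitrile containing daidzein internal standard. Genistein and conjugates quantified by UPLC-MS/MS using multiple reaction monitoring. n = 3.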
# [3] = Stability in potassium phosphate buffer at pH 7.4 up to 4 hrs; format: physicochemical; conditions: pH 7.4, 4 h
# Procedure, shortened: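 Negative control run under the blood-incubation conditions but in 50 mM potassium phosphate buffer, pH 7.4, instead of blood. Genistein glucuronides (G-7-G plus G-4′-G, with aglycone) or sulfates (G-7-S plus G-4′-S, with aglycone) held at 37°C in a shaking water bath up to 4 h. Sampled at 0, 60, 120 and 240 min and read by UPLC-MS/MS.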
smiles,measurement,setting,value
O=C(O)[C@H]1O[C@@H](Oc2cc(O)c3c(=O)c(-c4ccc(O)cc4)coc3c2)[C@H](O)[C@@H](O)[C@@H]1O,Drug excretion,[1],metabolite_detected
same,Drug excretion,[2],metabolite_detected
same,Stability,Blood,Stable
same,Stability,[3],Stable
